Key:
[1] = tested on: Plasmodium falciparum; test: In vitro antimalarial activity against chloroquine-resistant Plasmodium falciparum K1; format: functional, organism-based
Method in brief: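 Tritiated hypoxanthine uptake assay (modified Desjardins method) on P. falciparum asexual cultures, run on chloroquine-resistant K1 and drug-sensitive NF54 strains.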

[2] = tested on: Plasmodium falciparum; test: In vitro antimalarial activity against drug-sensitive Plasmodium falciparum NF54
[3] = tested on: Mus musculus; test: In vivo evaluation for antimalarial activity against Plasmodium berghei in percentage when administered orally in mice (Mus musculus); format: functional; design: concentration or dose not given beside the values
Method in brief: (§1)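 Moro SPF mice infected with P. berghei ANKA, three per group. A single 100 mg/kg dose in 3% ethanol/7% Tween 80 (solution or suspension) was given on day 1 post-infection, po or sc. Activity is percent reduction of parasitemia on day 3 post-infection versus untreated controls.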

[4] = tested on: Mus musculus; test: In vivo evaluation for antimalarial activity against Plasmodium berghei in terms of survival days when administered subcutaneously in mice (Mus musculus); format: functional
Method in brief: (§2)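 P. berghei ANKA infection in Moro SPF mice, groups of three. Treatment was one 100 mg/kg dose on day 1 post-infection, dissolved or suspended in 3% ethanol plus 7% Tween 80, given orally or subcutaneously. Read-out is mean survival time in days, compared with an untreated control group.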

[5] = tested on: Mus musculus; test: In vivo evaluation for antimalarial activity against Plasmodium berghei in percentage when administered subcutaneously in mice (Mus musculus); format: functional; design: concentration or dose not given beside the values; method in brief: as §1
[6] = tested on: Mus musculus; test: In vivo evaluation for antimalarial activity against Plasmodium berghei in terms of survival days when administered orally in mice (Mus musculus); format: functional; method in brief: as §2

Row | Compound | IC50 [1] [nM] | IC50 [2] [nM] | Activity [3] [%] | Survival [4] [days] | Activity [5] [%] | Survival [6] [days]
1 | COC[C@H]1CCCCC12OOC1(CCCC[C@H]1COC)OO2 (some centres not stated) | 15 | 16 | 18 | 24.7 | 100 | 
2 | CCOC(=O)C[C@H]1CCCCC12OOC1(CCCC[C@H]1CC(=O)OCC)OO2 (some centres not stated) | 6.2 | 6.5 | 0 |  | 0 | 
3 | O=C(O)CC[C@H]1CCCCC12OOC1(CCCC[C@H]1CCC(=O)O)OO2 (some centres not stated) | > 200 | > 200 |  |  |  | 
4 | OC[C@@H]1CCCCC12OOC1(CCCC[C@@H]1CO)OO2 (some centres not stated) | > 200 | > 200 |  |  |  | 
5 | CCOC(=O)CC[C@H]1CCCCC12OOC1(CCCC[C@H]1CCC(=O)OCC)OO2 (some centres not stated) | 14 | 16 | 0 |  | 0 | 
6 | O=C(O)C[C@H]1CCCCC12OOC1(CCCC[C@H]1CC(=O)O)OO2 (some centres not stated) | > 200 | > 200 |  |  |  | 
7 | c1ccc(COC[C@H]2CCCCC23OOC2(CCCC[C@H]2COCc2ccccc2)OO3)cc1 (some centres not stated) | 18 | 26 | 0 |  | 0 | 
8 | O=C(OC[C@H]1CCCCC12OOC1(CCCC[C@H]1COC(=O)c1ccccc1)OO2)c1ccccc1 (some centres not stated) | > 200 | > 200 |  |  |  | 
9 | c1ccc(C[C@H]2CCCCC23OOC2(CCCC[C@H]2Cc2ccccc2)OO3)cc1 (some centres not stated) | > 200 | > 200 |  |  |  | 
10 | C#CC[C@@H]1CCCCC12OOC1(CCCC[C@@H]1CC#C)OO2 (some centres not stated) | 13 | 13 | 0 |  | 9 | 
11 | C=CC[C@@H]1CCCCC12OOC1(CCCC[C@@H]1CC=C)OO2 (some centres not stated) | 19 | 23 | 93 |  | 15 | 7
12 | C[C@@H]1CC[C@H]2[C@@H](C)C(=O)O[C@@H]3O[C@@]4(C)CC[C@@H]1[C@]32OO4 [ARTEMISININ] |  | 12 | 98 | 14 | 100 | 7.3
13 | C[C@@H]1CCCCC12OOC1(CCCC[C@@H]1C)OO2 (some centres not stated) [WR-148999] | 28 | 39 | 99.7 | 27.7 | 100 | 7.7
